The subject of series [1] is MDA-MB-231. Nature of the series: Growth inhibition of human MDA-MB-231 cells assessed as cell viability after 3 days by CellTitre-Glo Luminescent assay. Particulars: MDA-MB-231, 72 h. Type of series: functional.
Series [2] is described as follows: Oral bioavailability in BALB/cAJcl mouse at 10 mg/kg by LC/MS/MS analysis. Particulars: in vivo. Type of series: ADME, organism-based. The procedure, abridged: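 Female BALB/cAJcl mice, seven weeks old, were dosed orally at 10 mg/kg and intravenously at 1 mg/mL/kg. Plasma compound concentrations were measured by LC/MS/MS.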
The nature of series [3]: Clearance in mouse liver microsomes at 1 umol/l after 20 mins by LC/MS/MS analysis.
A short description of series [4]: Permeability of the compound by PAMPA. Particulars: read-out: permeability. Type of series: ADME.
Series [5] can be described thus: Clearance in human liver microsomes at 1 umol/l after 20 mins by LC/MS/MS analysis. A general note: Microsomes from liver hold many membrane-bound enzymes, among them those of drug oxidation.
For the next series, the system named is Mus musculus. Nature of the series: Toxicity in athymic nude BALB/cAJcl mouse xenografted with human MDA-MB-231 cells expressing luciferase gene at 30 mg/kg, po bid measured on day 14. The arrangement: dose 30 mg/kg, route oral. It counts as organism-based. Particulars: in vivo. On the technique in general: A xenograft is tissue or cells of one species grown in another, often human tumour cells in immunodeficient mice.

In series [6] the test system is MDA-MB-231. The experiment in a line: Antitumor activity against human MDA-MB-231 cells expressing luciferase gene xenografted in athymic nude BALB/cAJcl mouse assessed as tumor growth inhibition at 30 mg/kg, po bid measured on day 14 relative to control. Type of series: functional.
Series [7] in a line: Lipophilicity, log D of the compound at pH 7.4. Particulars: buffer.
For series [8], the system named is MDA-MB-231. The experiment in a line: Antitumor activity against human MDA-MB-231 cells expressing luciferase gene xenografted in po dosed athymic nude BALB/cAJcl mouse assessed as tumor regression administered bid measured on day 14. It counts as functional, organism-based.
The test system of series [9] is MDA-MB-231. The experiment in a line: Antitumor activity against human MDA-MB-231 cells expressing luciferase gene xenografted in athymic nude BALB/cAJcl mouse assessed as tumor growth inhibition at 100 mg/kg, po bid measured on day 14 relative to control. It counts as functional.

By GI50 is commonly meant the concentration giving 50% growth inhibition. In general, bioavailability refers to dose-corrected exposure relative to a reference, in per cent. High values mean good availability, low ones poor availability. A word on the microsomal CLint: it is a measure of how fast metabolising enzymes remove a compound, apart from limits set by blood flow. As a reminder, the logD is lipophilicity at a set pH, counting ionised and neutral species. Lower therefore signals a more hydrophilic compound.

Consider `CCO[C@@H]1C[C@@H]2CN(C(=O)[C@@H](NC(=O)[C@H](C)NC)C3CCC(F)(F)CC3)[C@H](C(=O)N[C@@H]3CCOc4ccccc43)CN2C1`, for which the 50% growth inhibitory concentration (GI50) with MDA-MB-231 [1] is 1.8 nM. The same compound displayed a bioavailability in [2] of 50%. Also, the microsomal CLint at 20 min, 1 µM amounted to 40 µL/min/mg in [3] and 52 µL/min/mg in [5]. In addition, the Papp in [4] was found to be 4.4 ×10⁻⁶ cm/s. In addition, the Activity result in the series with Mus musculus is “Non-toxic”; in the series with MDA-MB-231 [8], “Dose-dependent effect”. Moreover, the T/C with MDA-MB-231 [6] is -53%; in the series with MDA-MB-231 [9], -62%. This compound showed a pH-dependent lipophilicity (logD) in series [7] of 2.6.
`CN[C@@H](C)C(=O)N[C@H](C(=O)N1C[C@H]2CCCN2C[C@H]1C(=O)N[C@@H]1CCOc2ccccc21)C1CCC(F)(F)CC1`: the 50% growth inhibitory concentration (GI50) in the series on MDA-MB-231 [1] stood at 13 nM. The compound further came in with a bioavailability in [2] of 53%. Further, the figures for the microsomal CLint at 20 min, 1 µM in series [3] and in series [5] were 66 µL/min/mg and 82 µL/min/mg, respectively. The Papp in [4] was 0.3 ×10⁻⁶ cm/s. The same compound registered a logD in series [7] of 2.43.
As to `CN[C@@H](C)C(=O)N[C@H](C(=O)N1C[C@@H]2CCCN2C[C@H]1C(=O)N[C@@H]1CCOc2ccccc21)C1CCC(F)(F)CC1`, the GI50 in the series on MDA-MB-231 [1] was 15 nM. This compound came in with a bioavailability in series [2] of 13%. The microsomal CLint at 20 min, 1 µM in [3] amounted to 2 µL/min/mg; in [5], 38 µL/min/mg. This compound also displayed a logD in [7] of 1.94.
On to `CN[C@@H](C)C(=O)N[C@H](C(=O)N1C[C@H]2C[C@@H](O)CN2C[C@H]1C(=O)N[C@@H]1CCOc2ccccc21)C1CCC(F)(F)CC1`, for which the 50% growth inhibitory concentration (GI50) with MDA-MB-231 [1] amounted to 11 nM. The same compound had an intrinsic clearance (microsomal CLint) at 20 min, 1 µM in [5] of 4 µL/min/mg. In series [7], this compound came in with a pH-dependent lipophilicity (logD) of 1.6.
Turning to `CN[C@@H](C)C(=O)N[C@H](C(=O)N1C[C@H]2CCCN2C[C@H]1C(=O)N[C@@H]1CCOc2ccccc21)c1ccccc1`, in the series with MDA-MB-231 [1], the GI50 came to 11 nM. In [2], this compound showed a bioavailability of 33%. For the same compound, the microsomal CLint at 20 min, 1 µM came out at 129 µL/min/mg in series [3] and 90 µL/min/mg in series [5]. This compound also had a logD in series [7] of 2.17.
`CN[C@@H](C)C(=O)N[C@H](C(=O)N1C[C@H]2CCCN2C[C@H]1C(=O)N[C@H](C)c1ccccc1)C1CCCCC1`: the GI50 in the series with MDA-MB-231 [1] turned out to be 20 nM. For the same compound, in [2], the bioavailability was 63%. For the same compound, the figures for the intrinsic metabolic clearance (microsomal CLint) at 20 min, 1 µM in series [3] and in series [5] were 115 µL/min/mg and 82 µL/min/mg, respectively.
With `CN[C@@H](C)C(=O)N[C@H](C(=O)N1C[C@H]2CCCN2C[C@H]1C(=O)N[C@@H]1CCC(=O)c2ccccc21)C1CCCCC1`, in the series on MDA-MB-231 [1], the GI50 was 21 nM. The compound further came in with a bioavailability in series [2] of 30%. Also, the microsomal CLint at 20 min, 1 µM in series [3] was 161 µL/min/mg; in series [5] it was 154 µL/min/mg.
In the case of `CN[C@@H](C)C(=O)N[C@H](C(=O)N1C[C@H]2CCCN2C[C@H]1C(=O)N[C@@H]1CCC(F)(F)c2ccccc21)C1CCCCC1`, the GI50 in the series with MDA-MB-231 [1] came out at 18 nM. This compound also yielded a bioavailability in [2] of 26%. The microsomal CLint at 20 min, 1 µM turned out to be 208 µL/min/mg in series [3] and 130 µL/min/mg in series [5].
In the case of `CN[C@@H](C)C(=O)N[C@H](C(=O)N1C[C@H]2CCCN2C[C@H]1C(=O)N[C@H]1CCCc2ccccc21)C1CCCCC1`, the values for the microsomal CLint at 20 min, 1 µM in series [3] and in series [5] were 239 µL/min/mg and 236 µL/min/mg, respectively.
Consider `CN[C@@H](C)C(=O)N[C@H](C(=O)N1C[C@H]2CCCN2C[C@H]1C(=O)N[C@@H]1CCCc2ccccc21)C1CCCCC1.Cl.Cl`, for which, in the series with MDA-MB-231 [1], the GI50 was found to be 6.2 nM. In series [2], the bioavailability stood at 6%. Also, the intrinsic clearance (microsomal CLint) at 20 min, 1 µM in series [3] was found to be 232 µL/min/mg; in [5], 218 µL/min/mg.
Take `CN[C@@H](C)C(=O)N[C@H](C(=O)N1C[C@H]2CCCN2C[C@H]1C(=O)N[C@@H]1CCOc2ccccc21)C1CCOCC1`: the GI50 with MDA-MB-231 [1] stood at 20 nM. Moreover, the bioavailability in series [2] came out at 12%. Moreover, the figures for the microsomal CLint at 20 min, 1 µM in [3] and in series [5] were 21 µL/min/mg and 15 µL/min/mg, respectively. This compound also displayed a logD in series [7] of 1.75.
With `CN[C@@H](C)C(=O)N[C@H](C(=O)N1C[C@H]2CC(F)(F)CN2C[C@H]1C(=O)N[C@@H]1CCOc2ccccc21)C1CCC(F)(F)CC1`, the GI50 with MDA-MB-231 [1] turned out to be 8 nM. For the same compound, the bioavailability in [2] is 21%. Moreover, the intrinsic metabolic clearance (microsomal CLint) at 20 min, 1 µM in series [3] is 147 µL/min/mg; in [5], 170 µL/min/mg. Also, the logD in series [7] was determined as 2.56.
Taken in the same sequence, the figures for `CN[C@@H](C)C(=O)N[C@H](C(=O)N1C[C@H]2CCCN2C[C@H]1C(=O)N[C@@H]1CCOc2ccccc21)C1CCCCC1` were 5.7 nM, 41%, 116 µL/min/mg, 128 µL/min/mg and 2.91.

These data come from ChEMBL document CHEMBL2311403, “Design and synthesis of potent inhibitor of apoptosis (IAP) proteins antagonists bearing an octahydropyrrolo[1,2-a]pyrazine scaffold as a novel proline mimetic” (J Med Chem, 2013).
